ERAP1 HTS inh: inhibitors of human ERAP1 aminopeptidase; Q9NZ08; recombinant ERAP1, Leu-AMC fluorescence, 60 min; inhibition, % at 10.7 µM; 340,000 tested, 0.15% active;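 active = mean replicate inhibition of at least 30%, or all replicates individually reaching that 30% level; inactive = mean below 30% and not every replicate reaching it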;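 note: 0% = neutral control wells and 100% = L-leucinethiol positive control wells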
SIRT5 block: sirtuin-5 (human) deacylase inhibition; Q9NXA8; Purified SirT5, succinyl-peptide AMC, trypsin-coupled fluorescence; inhibition, % at 15 µM; 330,000 tested, 1.1% active; AID 652115; in the data active = inhibition above about 15%
Target sequence (Q9NXA8 whole entry, looked up): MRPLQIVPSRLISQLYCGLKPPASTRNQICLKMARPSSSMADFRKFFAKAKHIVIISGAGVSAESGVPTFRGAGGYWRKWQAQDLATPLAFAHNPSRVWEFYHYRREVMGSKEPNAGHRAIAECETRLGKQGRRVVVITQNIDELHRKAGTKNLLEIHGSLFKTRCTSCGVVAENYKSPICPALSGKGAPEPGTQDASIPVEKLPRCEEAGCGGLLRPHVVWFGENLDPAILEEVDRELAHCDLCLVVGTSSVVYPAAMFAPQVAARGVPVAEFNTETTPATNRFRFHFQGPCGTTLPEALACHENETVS
CFTR F508del cor: CFTR F508del correction in bronchial cells; 350,000 tested, 0.36% active; activity (quench increase), % at 7.58 µM; CFBE cells, YFP halide quenching; stimulated with forskolin plus potentiator P3; % fluorescence drop versus neutral controls; AID 720511;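 active = mean added fluorescence quench of at least 8% versus neutral control, with both replicates also reaching 8%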;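 note: cells transiently co-express mutant CFTR-F508del with the halide-sensitive YFP; corrector assay measuring rescue of mutant channel to the surface after 24 h compound exposure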
Ecoli rRNA inh: inhibitors of bacterial rRNA selective over humanized ribosomes | GFP signal change (wild-type ribosome), % (concentration not given with the values) | 350,000 tested, 1.6% active | E. coli WT GFP vs humanized-ribosome RFP mutants, fluorescence, 24 h; active compounds read low; DMSO median 0, no signal -100 | AID 720706;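 active = significant combined selectivity score with lowered wild-type GFP, culture density cut under 30%, mutant RFP and density less affected; inactive = any of these conditions unmet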
S100A4 MyoIIA: blocks human S100A4 binding to myosin IIA peptide; 360,000 tested, 0.14% active; inhibition, % at 10.7 µM; S100A4/TAMRA-MyoIIA peptide fluorescence polarization;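 active = mean inhibition of at least 70% across replicates, with every replicate also reaching that level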
Target sequence (P26447 whole entry, looked up): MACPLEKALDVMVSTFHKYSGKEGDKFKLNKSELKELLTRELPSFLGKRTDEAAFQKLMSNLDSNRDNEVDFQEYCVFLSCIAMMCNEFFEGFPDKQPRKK
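Test system: S100A4 monomer protein; Medium: HEPES pH 7.2 with CaCl2, KCl, NaCl, DTT, Triton; Probe or stimulus: TAMRA-labelled myosin IIA heavy-chain peptide probe, 5 nM; Doses: one dose per compound; Times: polarization read 5 min after assay mix addition, stable 5–60 min; Benchmarks: neutral control DMSO, positive control TFP.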
* hit, by the source's call; nt = no result shown; ! = a repeat was not active. In the library only some 3.1% were active in any assay of this set; here they are far more common.

SMILES	ERAP1 HTS inh	SIRT5 block	CFTR F508del cor	Ecoli rRNA inh	S100A4 MyoIIA
Cc1cc(C)n(CC(C)NC(=O)CCc2nnc(CCc3ccccc3)o2)n1 (stereo not given)	-1	-5	3	5	-6
COCC(=O)Nc1ccc2c(c1)OC[C@H](C)N(Cc1ccccc1OC)C[C@H](C)[C@H](OC)CN(C)C2=O	-5	9	1	1	2
O=C(CN1C(=O)NC2(CCCC2)C1=O)Oc1ccc2ccc(=O)oc2c1	57*	2	5	8	-2
CCCNC(=O)C[C@@H]1C[C@@H]2c3cc(NS(=O)(=O)c4cccc(OC)c4)ccc3O[C@@H]2[C@H](CO)O1	2	-7	-1	-4	-1
CC1=C/C(=C(\c2cc(C)c(O)c(Br)c2)c2ccccc2S(=O)(=O)O)C=C(Br)C1=O	21	16*	-2	-41	-2
CCOC(=O)c1nnn(CC(=O)Nc2ccccc2)c1C(=O)OCC	43*	-6	nt	6	-8
COc1cc(/C=C2\SC(=S)N(CC(=O)O)C2=O)ccc1OS(=O)(=O)c1ccc(C)cc1	-7	9	-1	-18*	-4
C[C@H](CO)N1C[C@H](C)[C@H](CN(C)C(=O)Nc2cccc3ccccc23)Oc2ccc(NC(=O)CCCCCC(=O)Nc3ccccc3N)cc2CC1=O	1	nt	2	-2	3
Cc1nc(C)c(-c2csc(Nc3ccccn3)n2)s1	0	-2	-1	-40	-6
COCC(=O)Nc1ccc2c(c1)[C@H]1C[C@@H](CC(=O)NCc3ccccc3)O[C@H](CO)[C@H]1O2	-4	-3	0	1	-8
Oc1ccc2ccccc2c1CNc1ccc2ccccc2c1	1	nt	-1	-58	-3
CO[C@H]1CN(C)C(=O)c2cc(NC(=O)c3ccc(F)cc3)ccc2OC[C@H](C)N(C(C)=O)C[C@@H]1C	-2	3	-2	1	-11
CN(CCCC(=O)Nc1ccccc1F)S(=O)(=O)c1ccc(F)cc1	-2	-3	-3	-4	5
O=S(c1ccccc1O)S(=O)c1ccccc1O (stereo not given)	99*	26*	1	nt	-7
Cc1c(C(=O)NCCSCc2cccc(C(F)(F)F)c2)cnn1-c1ccc(F)cc1	4	-1	0	-37*	2
Cc1ccc(C(=O)Nc2cccc(C(O)c3ccccc3)c2)cc1 (stereo not given)	nt	-5	1	-33*	2
CCCNC(=O)N1[C@H](CO)[C@@H]2c3ccccc3N(C(=O)c3ccc(F)cc3)C[C@@H]21	2	11	-1	5	124*
CNC[C@@H]1Oc2ccc(NS(=O)(=O)c3cn(C)cn3)cc2CC(=O)N([C@H](C)CO)C[C@@H]1C	-1	-3	-1	4	4
COc1ccc(S(=O)(=O)N(C)C[C@@H]2OCCCC[C@H](C)Oc3ccc(NS(=O)(=O)c4ccccc4)cc3C(=O)N([C@H](C)CO)C[C@@H]2C)cc1	0	8	2	-2	2
Cc1ccc(-c2nc3ccc(Cl)cn3c2Cc2ccsc2)cc1	-4	-4	2	-2	28
O=C1NN(c2ccc(Cl)cc2)C(=O)/C1=C\c1ccc(-c2cccc(C(=O)O)c2)o1	4	28*	2	nt	-9
COc1cc(OC)c(N(C)S(=O)(=O)c2cccc(C(=O)NC3=NCCS3)c2)cc1Cl	-2	-1	-2	-23*	3
CCC/C(=C1/c2ccccc2C(=O)N1c1ccccc1)c1ccc(C=O)o1	1	nt	3	-24*	-9
C/C(=N\NC(=O)c1cc(-c2ccc(C)s2)[nH]n1)c1ccncc1	-3	-6	0	-15*	4
COc1ccc(C(NC(=O)C2CCN(CCc3ccccc3)CC2)c2ccccn2)cc1 (stereo not given)	-2	15*	1	21	-7
CCC(=O)Nc1ccc2c(c1)C(=O)N(C)[C@@H]1CC[C@@H](CC(=O)NC3Cc4ccccc4C3)O[C@H]1CO2	0	0	-1	2	-1
Cc1ccc(CNC(=O)CCc2ccc(S(=O)(=O)NCC(C)C)cc2)cc1	-1	29*	1	0	1
O=S(=O)(/N=C(/Nc1ccc(Cl)c(S(=O)(=O)Nc2ccccc2Cl)c1)c1ccc(F)cc1)c1ccccc1	1	-3	2	-28*!	-1
Cc1ccc(-c2nc3ccc(NS(=O)(=O)c4ccccc4)cc3[nH]2)o1	-2	-4	-2	-32*	-2
CC(C)(C)c1ccc(S(=O)(=O)NC(=O)C2(C)CCN2C(=O)C2CCCCC2)cc1 (stereo not given)	1	19*	5	-3	-1

Bioassay records deposited in PubChem by Broad Institute.
